Reference: ChEMBL document CHEMBL1133661, “Synthesis and in vitro anti-mycobacterium activity of N-alkyl-1, 2-dihydro-2-thioxo-3-pyridinecarbothioamides. Preliminary toxicity and pharmacokinetic evaluation” (J Med Chem, 2000)
Converted amounts (≈) assume the structure as drawn.

Columns and labels:
[1] = Clearance (CL) value in rats after intravenous administration.; type: ADME, organism-based; conditions: rat, in vivo, read-out: CI
Method in brief: (§1)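 Male Wistar rats (250-300 g), single 20 mg/kg i.v. dose in poly(ethylene glycol) 400, given through a permanent jugular-vein cannula that also served for blood sampling. Plasma levels measured by GC-MS (electron impact 70 eV; ions 233, 181, 168, 137, 104 monitored). Parameters derived by noncompartmental analysis.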

[2] = Mean residence time (MRT) in rats after intravenous administration; type: ADME, organism-based; conditions: rat, in vivo; method in brief: as §1
[3] = Area under curve (AUC) value of the compound; type: ADME; method in brief: as §1
[4] = Elimination half life value after intravenous administration in rats; type: ADME, organism-based; conditions: rat, in vivo; method in brief: as §1
[5] = tested on: Mycobacterium avium; experiment: In Vitro antimicrobial activity against the Mycobacterium avium complex (MAC) Wild type strain AN1; type: functional
Method in brief: (§2)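 MIC by radiometric broth dilution (BACTEC 460-TB) in 7H12 liquid medium containing 14C-palmitic acid. Growth read as 14CO2 release, recorded as growth index (0–999). Compounds stocked in DMSO; working solutions at 40-fold final concentration made in sterile distilled water. Ethambutol reference. MIC expressed in µg/mL.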

[6] = tested on: Mycobacterium avium; experiment: In Vitro antimicrobial activity against the Mycobacterium avium complex (MAC) Wild type strain AN2; type: functional; method in brief: as §2
[7] = tested on: Mycobacterium avium; experiment: In Vitro antimicrobial activity against the Mycobacterium avium complex (MAC) Wild type strain AN3; type: functional; method in brief: as §2
[8] = tested on: Mycobacterium avium; experiment: In Vitro antimicrobial activity against the Mycobacterium avium complex (MAC) Wild type strain ISS 486; type: functional; method in brief: as §2
[9] = tested on: Mycobacterium avium; experiment: In Vitro antimicrobial activity against the Mycobacterium avium complex (MAC) strain ATCC 15769; type: functional; method in brief: as §2
[10] = tested on: Mycobacterium tuberculosis; experiment: In Vitro antimicrobial activity against the Mycobacterium tuberculosis (MT) Wild type strain MT-1; type: functional; method in brief: as §2
[11] = tested on: Mycobacterium tuberculosis; experiment: In Vitro antimicrobial activity against the Mycobacterium tuberculosis (MT) Wild type strain MT-2; type: functional; method in brief: as §2
[12] = tested on: Mycobacterium tuberculosis; experiment: In Vitro antimicrobial activity against the Mycobacterium tuberculosis (MT) strain H-37-Rv ATCC; type: functional; method in brief: as §2
[13] = Volume of distribution in rats after intravenous administration; type: ADME, organism-based; conditions: rat, in vivo, read-out: Vss; method in brief: as §1
[14] = tested on: Mycobacterium avium; experiment: In Vitro antimicrobial activity against Mycobacterium avium complex (MAC) strain ATCC 15769; type: functional; method in brief: as §2
[15] = Mean residence time (MRT) in rats after intravenous administration.; type: ADME, organism-based; conditions: rat, in vivo; method in brief: as §1

SMILES | clearance [1] | MRT [2] | AUC [3] | half-life [4] | MIC [5] | MIC [6] | MIC [7] | MIC [8] | MIC [9] | MIC [10] | MIC [11] | MIC [12] | Vd [13] | MIC [14] | MRT [15]
CCCCCCC/N=C(\S)c1cccnc1S | 50 mL/min | 28.9 min | 8250 ng·h/mL | 28 min | 4 µg/mL (≈ 14.9 µM) | 4 µg/mL (≈ 14.9 µM) | 4 µg/mL (≈ 14.9 µM) | 4 µg/mL (≈ 14.9 µM) | 2 µg/mL (≈ 7.45 µM) | 2 µg/mL (≈ 7.45 µM) | 2 µg/mL (≈ 7.45 µM) | 0.5 µg/mL (≈ 1.86 µM) | 1.28 L | – | –
CCCCC/N=C(\S)c1cccnc1S | – | – | – | – | 1 µg/mL (≈ 4.16 µM) | 2 µg/mL (≈ 8.32 µM) | 1 µg/mL (≈ 4.16 µM) | 1 µg/mL (≈ 4.16 µM) | 1 µg/mL (≈ 4.16 µM) | 4 µg/mL (≈ 16.6 µM) | 4 µg/mL (≈ 16.6 µM) | 2 µg/mL (≈ 8.32 µM) | – | – | –
CCCCCC/N=c1\ssc2ncccc12.CCCCCCn1sc2ncccc2c1=S | – | – | – | – | – | – | – | – | 8 µg/mL | 8 µg/mL | 8 µg/mL | 4 µg/mL | – | – | –
CCCCCCCCC/N=C(\S)c1cccnc1S | – | – | – | – | 8 µg/mL (≈ 27 µM) | 8 µg/mL (≈ 27 µM) | 8 µg/mL (≈ 27 µM) | 8 µg/mL (≈ 27 µM) | 8 µg/mL (≈ 27 µM) | 16 µg/mL (≈ 54 µM) | 16 µg/mL (≈ 54 µM) | 4 µg/mL (≈ 13.5 µM) | – | – | –
C/N=C(\S)c1cccnc1S | – | – | – | – | 8 µg/mL (≈ 43.4 µM) | 4 µg/mL (≈ 21.7 µM) | 4 µg/mL (≈ 21.7 µM) | 4 µg/mL (≈ 21.7 µM) | 4 µg/mL (≈ 21.7 µM) | 1 µg/mL (≈ 5.43 µM) | 1 µg/mL (≈ 5.43 µM) | 2 µg/mL (≈ 10.9 µM) | – | – | –
CCCCCCn1sc2ncccc2c1=O | – | – | – | – | – | – | – | – | 16 µg/mL (≈ 67.7 µM) | 8 µg/mL (≈ 33.8 µM) | 8 µg/mL (≈ 33.8 µM) | 16 µg/mL (≈ 67.7 µM) | – | – | –
CCCCCCCCCCCCCCCC/N=C(\S)c1cccnc1S | – | – | – | – | 8 µg/mL (≈ 20.3 µM) | 8 µg/mL (≈ 20.3 µM) | 8 µg/mL (≈ 20.3 µM) | 8 µg/mL (≈ 20.3 µM) | 8 µg/mL (≈ 20.3 µM) | 16 µg/mL (≈ 40.5 µM) | 32 µg/mL (≈ 81.1 µM) | 16 µg/mL (≈ 40.5 µM) | – | – | –
S=c1ssc2ncccc12 | – | – | – | – | – | – | – | – | – | – | – | – | – | 8 µg/mL (≈ 43.2 µM) | –
O=c1ssc2ncccc12 | – | – | – | – | – | – | – | – | 2 µg/mL (≈ 11.8 µM) | 8 µg/mL (≈ 47.3 µM) | 8 µg/mL (≈ 47.3 µM) | 4 µg/mL (≈ 23.6 µM) | – | – | –
CCC/N=C(\S)c1cccnc1S | – | – | – | – | 2 µg/mL (≈ 9.42 µM) | 4 µg/mL (≈ 18.8 µM) | 2 µg/mL (≈ 9.42 µM) | 1 µg/mL (≈ 4.71 µM) | 2 µg/mL (≈ 9.42 µM) | 4 µg/mL (≈ 18.8 µM) | 4 µg/mL (≈ 18.8 µM) | 2 µg/mL (≈ 9.42 µM) | – | – | –
CCCCCCCCCC/N=C(\S)c1cccnc1S | – | – | – | – | 32 µg/mL (≈ 103 µM) | 32 µg/mL (≈ 103 µM) | 32 µg/mL (≈ 103 µM) | 32 µg/mL (≈ 103 µM) | 16 µg/mL (≈ 51.5 µM) | 64 µg/mL (≈ 206 µM) | 64 µg/mL (≈ 206 µM) | 16 µg/mL (≈ 51.5 µM) | – | – | –
CCCC/N=C(\S)c1cccnc1S | – | – | – | – | 4 µg/mL (≈ 17.7 µM) | 4 µg/mL (≈ 17.7 µM) | 4 µg/mL (≈ 17.7 µM) | 2 µg/mL (≈ 8.84 µM) | 1 µg/mL (≈ 4.42 µM) | 4 µg/mL (≈ 17.7 µM) | 4 µg/mL (≈ 17.7 µM) | 4 µg/mL (≈ 17.7 µM) | – | – | –
CCCCCCCCCCCCCCCCCC/N=C(\S)c1cccnc1S | – | – | – | – | 32 µg/mL (≈ 75.7 µM) | 32 µg/mL (≈ 75.7 µM) | 32 µg/mL (≈ 75.7 µM) | 32 µg/mL (≈ 75.7 µM) | 64 µg/mL (≈ 151 µM) | 64 µg/mL (≈ 151 µM) | 64 µg/mL (≈ 151 µM) | 32 µg/mL (≈ 75.7 µM) | – | – | –
CCCCCCNC(=O)c1cccnc1S | – | – | – | – | – | – | – | – | 8 µg/mL (≈ 33.6 µM) | 8 µg/mL (≈ 33.6 µM) | 16 µg/mL (≈ 67.1 µM) | 8 µg/mL (≈ 33.6 µM) | – | – | –
CC[C@@H](CO)NCCN[C@@H](CC)CO [ETHAMBUTOL] | – | – | – | – | 1 µg/mL (≈ 4.89 µM) | 0.5 µg/mL (≈ 2.45 µM) | 2 µg/mL (≈ 9.79 µM) | 2 µg/mL (≈ 9.79 µM) | – | < 2 µg/mL | < 2 µg/mL | < 2 µg/mL | – | – | –
OCC/N=C(\S)c1cccnc1S | – | – | – | – | 4 µg/mL (≈ 18.7 µM) | 8 µg/mL (≈ 37.3 µM) | 4 µg/mL (≈ 18.7 µM) | 8 µg/mL (≈ 37.3 µM) | 8 µg/mL (≈ 37.3 µM) | 4 µg/mL (≈ 18.7 µM) | 8 µg/mL (≈ 37.3 µM) | 2 µg/mL (≈ 9.33 µM) | – | – | –
CC/N=C(\S)c1cccnc1S | 20 mL/min | – | 18500 ng·h/mL | 37.2 min | 4 µg/mL (≈ 20.2 µM) | 8 µg/mL (≈ 40.3 µM) | 8 µg/mL (≈ 40.3 µM) | 4 µg/mL (≈ 20.2 µM) | 4 µg/mL (≈ 20.2 µM) | 1 µg/mL (≈ 5.04 µM) | 1 µg/mL (≈ 5.04 µM) | 0.5 µg/mL (≈ 2.52 µM) | 0.93 L | – | 47.6 min
S/C(=N\C1CCCCC1)c1cccnc1S | – | – | – | – | 4 µg/mL (≈ 15.8 µM) | 4 µg/mL (≈ 15.8 µM) | 4 µg/mL (≈ 15.8 µM) | 4 µg/mL (≈ 15.8 µM) | 4 µg/mL (≈ 15.8 µM) | 4 µg/mL (≈ 15.8 µM) | 1 µg/mL (≈ 3.96 µM) | 0.5 µg/mL (≈ 1.98 µM) | – | – | –
CCCCCCCC/N=C(\S)c1cccnc1S | – | – | – | – | 8 µg/mL (≈ 28.3 µM) | 4 µg/mL (≈ 14.2 µM) | 4 µg/mL (≈ 14.2 µM) | 8 µg/mL (≈ 28.3 µM) | 4 µg/mL (≈ 14.2 µM) | 4 µg/mL (≈ 14.2 µM) | 4 µg/mL (≈ 14.2 µM) | 1 µg/mL (≈ 3.54 µM) | – | – | –
CCCCCC/N=C(\S)c1cccnc1S | – | – | – | – | 1 µg/mL (≈ 3.93 µM) | 1 µg/mL (≈ 3.93 µM) | 1 µg/mL (≈ 3.93 µM) | 0.5 µg/mL (≈ 1.97 µM) | 1 µg/mL (≈ 3.93 µM) | 1 µg/mL (≈ 3.93 µM) | 2 µg/mL (≈ 7.86 µM) | 1 µg/mL (≈ 3.93 µM) | – | – | –
